Structures are written as SMILES. Active and inactive are the calls of the source. No cut-off for these calls is given here.

The first series addresses T1, Indoleamine 2,3-dioxygenase 1 (Homo sapiens, UniProt P14902). Briefly: Inhibition of recombinant human IDO1 expressed in Escherichia coli Rosetta (DE3) cells assessed as reduction in kynurenine production using L-tryptophan as substrate incubated for 20 mins by HPLC analysis.
Target sequence in this assay (P14902 whole entry): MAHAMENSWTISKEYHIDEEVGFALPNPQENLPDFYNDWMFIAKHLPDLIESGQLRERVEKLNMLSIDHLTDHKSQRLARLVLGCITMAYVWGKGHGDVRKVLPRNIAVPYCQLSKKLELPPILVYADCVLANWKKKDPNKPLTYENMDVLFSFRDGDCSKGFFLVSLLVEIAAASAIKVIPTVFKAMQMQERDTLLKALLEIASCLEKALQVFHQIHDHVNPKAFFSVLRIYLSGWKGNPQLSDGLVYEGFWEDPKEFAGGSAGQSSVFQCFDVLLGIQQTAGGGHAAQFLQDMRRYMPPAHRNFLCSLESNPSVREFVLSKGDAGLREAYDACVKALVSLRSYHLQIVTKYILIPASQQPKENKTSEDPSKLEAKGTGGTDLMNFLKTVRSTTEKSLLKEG
Broadly, the IC50 is the point on the concentration scale where inhibition reaches its midpoint. Regarding `Nc1ccc(Cl)cc1-c1nnn[nH]1`, the IC50 turned out to be 0.22 µM.

Regarding `Cn1cncc1-c1ccccc1O`, the IC50 is 38 µM.

For the molecule `Nc1ccc(Br)cc1-c1nc[nH]n1`, the half-maximal inhibitory concentration (IC50) is 0.02 µM.

Turning to `Oc1ccccc1-c1nnc[nH]1`, the IC50 was determined as 31 µM.

As to `Oc1ccc(Cl)cc1-c1nnc[nH]1`, the IC50 was 0.6 µM.

For `Nc1ccccc1-c1c[nH]nn1`, the IC50 came out at 33 µM.

With `Nc1ccccc1-c1cnc[nH]1`, the 50% inhibitory concentration (IC50) was determined as 18 µM.

Turning to `Oc1ccccc1-n1ccnc1`, the half-inhibitory concentration (IC50) is 16 µM.

On to `Oc1ccc(Cl)cc1-n1ccnc1`, for which the IC50 was found to be 2.1 µM.

Regarding `Cn1cncc1-c1ccccc1N`, the IC50 was 1700 µM.

Regarding `Cn1cncc1-c1cccc(Cl)c1`, the IC50 was 12.9 µM.

In the case of `Clc1cccc(-c2nnn[nH]2)c1`, the half-maximal inhibitory concentration (IC50) turned out to be 100 µM.

Consider `Nc1ccc(Cl)cc1-c1cnn[nH]1`, for which the IC50 stood at 1.5 µM.

Regarding `Nc1ccc(Cl)cc1-c1nnc[nH]1`, the IC50 was determined as 0.035 µM.

Take `Clc1cccc(-c2cnc[nH]2)c1`: the IC50 was found to be 2.6 µM.

As for `Nc1ccc(Cl)cc1-n1ccnc1`, the 50% inhibitory concentration (IC50) amounted to 88 µM.

For the molecule `Nc1ccccc1-c1nnn[nH]1`, the IC50 was determined as 5.8 µM.

Take `Nc1ccccc1-n1ccnc1`: the IC50 stood at 1300 µM.

As for `Nc1ccccc1-c1nnc[nH]1`, the IC50 came to 2 µM.

For `Oc1ccccc1-c1c[nH]nn1`, the IC50 came out at 2.3 µM.

With `Oc1ccc(Cl)cc1-c1nnn[nH]1`, the 50% inhibitory concentration (IC50) is 16 µM.

As to `Oc1ccccc1-c1nnn[nH]1`, the IC50 worked out at 700 µM.

As to `Clc1cccc(-c2nnc[nH]2)c1`, the IC50 is 31 µM.

As to `Clc1cccc(-n2ccnc2)c1`, the IC50 was found to be 41 µM.

As to `Nc1ccc(Cl)cc1-c1cnc[nH]1`, the IC50 came out at 12.1 µM.

With `Cn1cncc1-c1cc(Cl)ccc1N`, the 50% inhibitory concentration (IC50) was found to be 1200 µM.

Regarding `Cn1cncc1-c1cc(Cl)ccc1O`, the IC50 amounted to 17 µM.

`Clc1cccc(-c2c[nH]nn2)c1`: the IC50 is 0.35 µM.

In the next series the target is T1, Indoleamine 2,3-dioxygenase 1. In words: Inhibition of recombinant human IDO1 expressed in Escherichia coli Rosetta (DE3) cells assessed as reduction in kynurenine production using L-tryptophan as substrate at pH 7.4 incubated for 20 mins by HPLC analysis.
Target sequence in this assay (P14902 whole entry): as above
`c1ccc(-c2nc[nH]n2)cc1`: the IC50 stood at 580 µM.

For another series the target is unchanged. Briefly: Inhibition of human IDO1 expressed in HEK293T cells assessed as reduction in kynurenine production at 200 uM using L-tryptophan as substrate incubated for 7 hrs by HPLC analysis. In kind it is cell-based. In a few lines:
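HEK 293T cells transiently transfected with full-length hIDO1 in pcDNA6/myc-His (with GFP plasmid to check efficiency); 16–18 h later replated in phenol-red-free DMEM with 10% FBS, 1 mM pyruvate, and added 500 μM L-trp. Compound at 200 μM, 2% final DMSO, 7 h at 37 °C; stopped with TCA (4% final). Kynurenine read by p-DMAB absorbance at 480 nm or by HPLC.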
Target sequence in this assay (P14902 whole entry, looked up): as the sequence (P14902 whole entry) above
As to `Oc1ccc(Cl)cc1-n1ccnc1`, the inhibition entry is “inactive”.

For the next series the target is unchanged. Briefly: Inhibition of human IDO1 expressed in HEK293T cells assessed as reduction in kynurenine production using L-tryptophan as substrate incubated for 7 hrs by HPLC analysis. The class given is cell-based.
Target sequence in this assay (P14902 whole entry): as above
Take `Nc1ccc(Cl)cc1-c1nnc[nH]1`: the IC50 was 0.034 µM.

The next series relates to HEK-293T. In words: Cytotoxicity against human HEK293T cells assessed as reduction in cell viability at 200 uM after 7 hrs by DAPI staining based assay. A digest of the protocol:
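HEK 293T cells transiently transfected with hIDO1 (plus GFP plasmid), treated at 200 μM test compound with 2% final DMSO for 7 h at 37 °C; DMSO as negative control. Cells then washed in PBS, resuspended in PBS with 1 μg/mL DAPI and analysed immediately by flow cytometry to detect apoptotic cells.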
As for `Nc1ccc(Cl)cc1-c1nnn[nH]1`, the Activity result was “Non-Toxic”.

On to `Cn1cncc1-c1ccccc1O`, for which the Activity entry is recorded as “Non-Toxic”.

Take `Oc1ccccc1-c1nnc[nH]1`: the Activity result is given as “Non-Toxic”.

For the molecule `Oc1ccc(Cl)cc1-c1nnc[nH]1`, the Activity entry is “Non-Toxic”.

Regarding `Nc1ccccc1-c1c[nH]nn1`, the Activity came to 30%.

For `Nc1ccccc1-c1cnc[nH]1`, the Activity result was “Non-Toxic”.

For the molecule `Oc1ccccc1-n1ccnc1`, the Activity result is on record as “Non-Toxic”.

Turning to `Oc1ccc(Cl)cc1-n1ccnc1`, the Activity entry is listed as “Non-Toxic”.

As to `Cn1cncc1-c1ccccc1N`, the Activity result was “Non-Toxic”.

Take `c1ccc(-n2ccnc2)cc1`: the Activity entry is on record as “Non-Toxic”.

For the molecule `Oc1ccc(Cl)cc1-c1cnc[nH]1`, the Activity result is on record as “Non-Toxic”.

For `Cn1cncc1-c1cccc(Cl)c1`, the Activity result is on record as “Non-Toxic”.

As to `Oc1ccccc1-c1c[nH]cn1`, the Activity entry was “Non-Toxic”.

On to `Clc1cccc(-c2nnn[nH]2)c1`, for which the Activity entry is given as “Non-Toxic”.

On to `Nc1ccc(Cl)cc1-c1cnn[nH]1`, for which the Activity is recorded as 30%.

For the molecule `Cn1cncc1-c1ccccc1`, the Activity entry is given as “Non-Toxic”.

As for `Nc1ccc(Cl)cc1-c1nnc[nH]1`, the Activity result was “Non-Toxic”.

As for `Clc1cccc(-c2cnc[nH]2)c1`, the Activity entry was “Non-Toxic”.

Turning to `Nc1ccc(Cl)cc1-n1ccnc1`, the Activity result is “Non-Toxic”.

In the case of `Nc1ccccc1-c1nnn[nH]1`, the Activity entry is recorded as “Non-Toxic”.

Take `Nc1ccccc1-n1ccnc1`: the Activity entry is given as “Non-Toxic”.

`Nc1ccccc1-c1nnc[nH]1`: the Activity result is on record as “Non-Toxic”.

As for `Oc1ccccc1-c1c[nH]nn1`, the Activity result is reported as “Non-Toxic”.

In the case of `Oc1ccc(Cl)cc1-c1nnn[nH]1`, the Activity entry was “Non-Toxic”.

Turning to `Oc1ccccc1-c1nnn[nH]1`, the Activity result is “Non-Toxic”.

Turning to `Clc1cccc(-c2nnc[nH]2)c1`, the Activity result is listed as “Non-Toxic”.

For the molecule `c1ccc(-c2nnn[nH]2)cc1`, the Activity result was “Non-Toxic”.

`Clc1cccc(-n2ccnc2)c1`: the Activity result is given as “Non-Toxic”.

Consider `Oc1ccc(Cl)cc1-c1c[nH]nn1`, for which the Activity entry is recorded as “Non-Toxic”.

With `Nc1ccc(Cl)cc1-c1cnc[nH]1`, the Activity result is recorded as “Non-Toxic”.

On to `c1ccc(-c2c[nH]cn2)cc1`, for which the Activity result is reported as “Non-Toxic”.

`Cn1cncc1-c1cc(Cl)ccc1N`: the Activity entry is “Non-Toxic”.

Consider `c1ccc(-c2nc[nH]n2)cc1`, for which the Activity entry is given as “Non-Toxic”.

With `Cn1cncc1-c1cc(Cl)ccc1O`, the Activity entry is reported as “Non-Toxic”.

For the molecule `c1ccc(-c2cnn[nH]2)cc1`, the Activity result was “Non-Toxic”.

As for `Clc1cccc(-c2c[nH]nn2)c1`, the Activity entry is on record as “Non-Toxic”.
